Published values of several laboratories.
Compare with care: the assays were run in different laboratories.
MTNR1B: Melatonin receptor type 1B (MTNR1B, Homo sapiens, UniProt P49286)
GRM7: Metabotropic glutamate receptor 7 (GRM7, Homo sapiens, UniProt Q14831)

SMILES	target	test	setting	endpoint	value
COc1ccc2c(c1)C(=O)C1(Cc3ccccc3C1)O2	Peptidyl-prolyl cis-trans isomerase NIMA-interacting 1 (PIN1, Homo sapiens, UniProt Q13526)	enzyme activity, inhibitor	–	Ki	100000 nM
CCC(=O)NC1Cc2ccccc2C(c2ccccc2)C1 (centres unmarked)	MTNR1B	GTPγS binding, agonist, radiometric	cell membranes	EC50	1.58 nM
C=CC(=O)Nc1cccc(CN2C(=O)N(c3c(Cl)c(OC)cc(OC)c3Cl)Cc3cnc(NCCCCN(CC)CC)nc32)c1	Mitogen-activated protein kinase 7 (MAPK7, Homo sapiens, UniProt Q13164)	binding, competition with immobilised ligand	–	Kd	160 nM
COCC(CNC(C)=O)c1cccc2ccc(OC)cc12 (centres unmarked)	MTNR1B	β-arrestin recruitment, agonist	–	EC50	3.09 nM
CC1(C)[C@@H](O)CC[C@]2(C)[C@H]3C(=O)C=C4[C@@H]5C[C@@](C)(C(=O)O)CC[C@]5(C)CC[C@@]4(C)[C@]3(C)CC[C@@H]12	Peroxiredoxin-1 (PRDX1, Homo sapiens, UniProt Q06830)	binding, SPR	–	Kd	25000 nM
O=C(NCCc1cccc2ccccc12)C1CCC1	MTNR1B	cAMP, agonist, TR-FRET	–	EC50	1660 nM
C[C@H](C(=O)N[C@@H]1COc2ccccc2[C@H]1S(C)(=O)=O)c1ccc(F)cc1	GRM7	cAMP, agonist, luciferase	–	EC50	28 nM
O=C1c2ccccc2CCN1CCCCN1CCN(c2cccc(Cl)c2Cl)CC1	5-hydroxytryptamine receptor 1B (HTR1B, Homo sapiens, UniProt P28222)	ligand displacement, radioligand	–	Ki	73 nM
CCc1ccc2scc(CCNC(C)=O)c2c1	MTNR1B	cAMP, agonist, TR-FRET	–	EC50	39.8 nM
Cc1cc(Nc2cc3ncccc3c(N[C@@H]3C[C@H]4CC[C@@H](C3)N4CCC#N)n2)n[nH]1	Cyclin-dependent kinase 7 (CDK7, Homo sapiens, UniProt P50613)	binding, competition with immobilised ligand	–	Kd	860 nM
COc1ccc(-c2nsc(NC(=O)[C@@H]3C[C@H]3C)c2C)cc1	GRM7	calcium signal, agonist	–	EC50	> 16700 nM
C=C1CC[C@@H]2[C@](C)(CO)[C@H](O)CC[C@@]2(C)[C@@H]1CCC1=CCOC1=O	UDP-glucuronosyltransferase 2B7 (UGT2B7, Homo sapiens, UniProt P16662)	enzyme activity, inhibitor	pH 7.4	Ki	1500 nM
Clc1ccc(CNc2cccc(-c3nnc[nH]3)c2)c(Br)c1	MTNR1B	cell-free assay	–	Ki	1410 nM
Cc1cc2nc3c(=O)[nH]c(=O)nc-3n(C[C@H](O)[C@H](O)[C@H](O)COP(=O)(O)OP(=O)(O)OC[C@H]3O[C@@H](n4cnc5c(N)ncnc54)[C@H](O)[C@@H]3O)c2cc1C	Transformer-2 protein homolog beta (Homo sapiens, UniProt P62995)	binding	lysate	Kd	36 nM
